Results published in ChEMBL document CHEMBL3593197, “Development of novel DIF-1 derivatives that selectively suppress innate immune responses” (Bioorg Med Chem, 2015).
The source made the active and inactive calls. The rule behind the calls is not given here.

System: Jurkat
Assay: Immunosuppressive activity in human Jurkat cells assessed as inhibition of ConA-induced IL2 production at 5 uM pre-treated for 30 mins before ConA stimulation for 12 hrs by immunoassay
Type: functional, cell-based
Conditions: not given
Procedure, shortened: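 ConA was added to a final 25 µg/mL and cells were incubated a further 12 h. Secreted IL-2 in the culture medium was quantified by anti-human IL-2 sandwich immunoassay, in duplicate wells. Mean ± SD of three independent experiments.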

SMILES | inhibition
CCCCCCC(=O)c1c(OC)c(Cl)c(OC)c(Cl)c1OC | Active
CCCCCCCC(=O)c1c(O)c(Cl)c(O)c(Cl)c1O | Active

System: Drosophila
Assay: Immunosuppressive activity in Drosophila S2 cells expressing att-luc reporter gene assessed as inhibition of peptidoglycan-induced attacin production pre-treated for 1.5 hrs before peptidoglycan stimulation for 8 hrs by luciferase reporter gene assay
Type: functional
Conditions: not given
Procedure, shortened: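 S2 cells stably carrying an attacin-promoter luciferase reporter were pre-treated with a concentration series of compound for 1.5 h. They were then stimulated with 100 ng/mL peptidoglycan. After 8 h, cells were lysed and luciferase luminescence was read. IC50 is the concentration lowering signal to 50% of the peptidoglycan-only control. Mean ± SD of four independent experiments.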

IC50 | SMILES | inhibition
6.5 µM | CCCCCCCCC(=O)c1c(O)c(Cl)c(O)c(Cl)c1O | –
9.9 µM | CCCCCC(=O)c1c(O)c(Cl)c(O)c(Cl)c1O | –
16.8 µM | CCCCCCC(=O)c1c(OC)c(Cl)c(OC)c(Cl)c1OC | –
58.6 µM | CCCCCCc1c(O)c(Cl)c(OC)c(Cl)c1O | –
23.5 µM | CCCCC(=O)c1c(OC)c(Cl)c(OC)c(Cl)c1OC | –
3.8 µM | CCCCCC(=O)c1c(O)c(Cl)c(C)c(Cl)c1O | –
21.5 µM | CCCC(=O)c1c(O)c(Cl)c(O)c(Cl)c1O | –
4.6 µM | CCCCCC(=O)c1c(O)c(Cl)c(OC)c(Cl)c1O | Dose-dependent effect
3.7 µM | CCCCCC(=O)c1c(O)c(Br)c(OC)c(Br)c1O | –
4.6 µM | CCCCCC(=O)c1c(O)cc(OC)c(Cl)c1O | –
20.8 µM | CCCC(=O)c1c(OC)c(Cl)c(OC)c(Cl)c1OC | –
15.3 µM | CCCCCCCC(=O)c1c(OC)c(Cl)c(OC)c(Cl)c1OC | –
18.9 µM | CCCCCC(=O)c1c(OC)c(Cl)c(OC)c(Cl)c1OC | –
3.7 µM | CCCCCCCC(=O)c1c(O)c(Cl)c(O)c(Cl)c1O | –

System: not listed separately
Assay: Cytotoxicity against Drosophila S2 assessed as reduction in cell proliferation by WST8 assay
Conditions: Drosophila S2 cells
Procedure, shortened: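 S2 cells exposed to a concentration series of compound for 24 h; proliferation read by colorimetric WST-8 conversion. CC50 is the concentration reducing proliferation to 50% of DMSO control. Mean ± SD of four independent experiments.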

SMILES | CC50
CCCCCCCCC(=O)c1c(O)c(Cl)c(O)c(Cl)c1O | 82.8 µM
CCCCCC(=O)c1c(O)c(Cl)c(O)c(Cl)c1O | 102 µM
CCCCCCC(=O)c1c(OC)c(Cl)c(OC)c(Cl)c1OC | 140 µM
CCCCCCc1c(O)c(Cl)c(OC)c(Cl)c1O | > 100 µM
CCCCC(=O)c1c(OC)c(Cl)c(OC)c(Cl)c1OC | 149 µM
CCCCCC(=O)c1c(O)c(Cl)c(C)c(Cl)c1O | 13.8 µM
CCCC(=O)c1c(O)c(Cl)c(O)c(Cl)c1O | > 100 µM
CCCCCC(=O)c1c(O)c(Cl)c(OC)c(Cl)c1O | 22.5 µM
CCCCCC(=O)c1c(O)c(Br)c(OC)c(Br)c1O | 12.9 µM
CCCCCC(=O)c1c(O)cc(OC)c(Cl)c1O | 8.7 µM
CCCC(=O)c1c(OC)c(Cl)c(OC)c(Cl)c1OC | 144 µM
CCCCCCCC(=O)c1c(OC)c(Cl)c(OC)c(Cl)c1OC | 51.4 µM
CCCCCC(=O)c1c(OC)c(Cl)c(OC)c(Cl)c1OC | 148 µM
CCCCCCCC(=O)c1c(O)c(Cl)c(O)c(Cl)c1O | 88.5 µM

System: Drosophila
Assay: Selectivity index, ratio of CC50 for Drosophila S2 by WST8 assay to IC50 for immunosuppressive activity in Drosophila S2 cells expressing att-luc reporter gene assessed as inhibition of attacin production
Type: functional
Conditions: not given
Procedure, shortened: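 The ratio is CC50 divided by IC50. CC50 comes from 24 h WST-8 proliferation of S2 cells, relative to DMSO. IC50 comes from 8 h luciferase signal in peptidoglycan-stimulated (100 ng/mL) S2 att-luc reporter cells pre-treated 1.5 h. Both were derived from concentration series.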

SMILES | Ratio CC50/IC50
CCCCCCCCC(=O)c1c(O)c(Cl)c(O)c(Cl)c1O | 12.7
CCCCCC(=O)c1c(O)c(Cl)c(O)c(Cl)c1O | 10.3
CCCCCCC(=O)c1c(OC)c(Cl)c(OC)c(Cl)c1OC | 8.3
CCCCCCc1c(O)c(Cl)c(OC)c(Cl)c1O | >1.7
CCCCC(=O)c1c(OC)c(Cl)c(OC)c(Cl)c1OC | 6.3
CCCCCC(=O)c1c(O)c(Cl)c(C)c(Cl)c1O | 3.6
CCCC(=O)c1c(O)c(Cl)c(O)c(Cl)c1O | >4.7
CCCCCC(=O)c1c(O)c(Cl)c(OC)c(Cl)c1O | 4.9
CCCCCC(=O)c1c(O)c(Br)c(OC)c(Br)c1O | 3.5
CCCCCC(=O)c1c(O)cc(OC)c(Cl)c1O | 1.9
CCCC(=O)c1c(OC)c(Cl)c(OC)c(Cl)c1OC | 6.9
CCCCCCCC(=O)c1c(OC)c(Cl)c(OC)c(Cl)c1OC | 3.4
CCCCCC(=O)c1c(OC)c(Cl)c(OC)c(Cl)c1OC | 7.8
CCCCCCCC(=O)c1c(O)c(Cl)c(O)c(Cl)c1O | 23.9

System: Jurkat
Assay: Cytotoxicity against human Jurkat cells assessed as reduction in cell viability at 5 uM by MTT assay
Type: cell-based
Conditions: not given
Procedure, shortened: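 Jurkat cells pre-incubated 30 min with 5 µM compound or 0.1% DMSO vehicle, then incubated under the same conditions as the IL-2 assay (ConA added, 12 h). Viable cells were measured by MTT assay as percent of control. Mean ± SD of three independent experiments.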

SMILES | Activity
CCCCCCC(=O)c1c(OC)c(Cl)c(OC)c(Cl)c1OC | Non-toxic
CCCCCCCC(=O)c1c(O)c(Cl)c(O)c(Cl)c1O | Non-toxic
